Assay results as given in ChEMBL document CHEMBL4706573, “Synthesis and evaluation of thiophene based small molecules as potent inhibitors of Mycobacterium tuberculosis” (Eur J Med Chem, 2020).
≈ marks a conversion by molar mass, not a printed value. Calls of active or inactive are those of the source. The calls are words filed in the database; no cut-off is given here.

Assays:
THP-1 = test: Cytotoxicity against human THP-1 cells assessed as reduction in cell viability measured after 96 hrs by WST1 assay; format: cell-based; details: thp-1, 96 h
How it was run: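 THP-1 cells seeded at 20,000/well with 20 ng/ml PMA for 48 h. Cells then washed and rested 24 h in RPMI with 10% FBS. Drug dilutions in RPMI complete medium added in triplicate for 96 h. Viability read by WST-1 reagent after a 30 min incubation.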

[1] = test system: Mycobacterium tuberculosis; test: Antimycobacterial activity against Mycobacterium tuberculosis H37Rv after 10 to 14 days; format: functional; details: time 10-14 day
How it was run: (§1)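 MIC99 determined in whole cells, tested in triplicate with INH as the positive control. Strains were wild-type, pMV306, pMV306-pks13 and INH-resistant mc2 497. Susceptibility was scored relative to the parental strain: S where the MIC99 was at most 2x the parental MIC99.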

[2] = test system: Mycobacterium tuberculosis; test: Antimycobacterial activity against Mycobacterium tuberculosis H37Rv; format: functional
[3] = Inhibition of N-terminal His-tagged Mycobacterium tuberculosis PtpB expressed in Escherichia coli BL21 (DE3)-CodonPlus cells using DiFMUP as substrate measured after 45 mins by spectrofluorimetric method
[4] = test system: Mycobacterium tuberculosis; test: Antimycobacterial activity against early-logarithmic cultures of Mycobacterium tuberculosis H37Rv assessed as bacterial killing at 10 times MIC99 incubated for 7 days followed by 10-fold serial dilution and measured after 2 to 4 weeks; format: functional; details: time 2-5 weeks
How it was run: (§2)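 Early-logarithmic culture (OD600nm ~0.2) exposed to 10x MIC99 for 7 days. Bacteria then counted as CFU and compared with untreated samples. INH used as control.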

[5] = test system: Mycobacterium tuberculosis; test: Antimycobacterial activity against Mycobacterium tuberculosis expressing pMV306-pks13 after 10 to 14 days; format: functional, organism-based; details: time 10-14 day; how it was run: as §1
[6] = test system: Mycobacterium tuberculosis; test: Antimycobacterial activity against Mycobacterium tuberculosis infected in human THP-1 cells assessed as reduction in intracellular bacterial growth at 10 times MIC99 incubated for 4 days followed by 10-fold serial dilution and measured after 3 to 4 weeks relative to control; format: functional; details: time 32 day
How it was run: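 THP-1 cells infected and then washed twice with 1x PBS. Infected macrophages overlaid with RPMI containing drug for 4 days. Lysed on day 0 and day 4 with 1x PBST (0.1% Triton X-100). Tenfold serial dilutions plated on MB 7H11 agar, incubated at 37 °C for 3-4 weeks, then CFU counted. INH used as control.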

[7] = test system: Mycobacterium tuberculosis; test: Antimycobacterial activity against Mycobacterium tuberculosis expressing pMV306 after 10 to 14 days; format: functional, organism-based; details: time 10-14 day; how it was run: as §1
[8] = test system: Mycobacterium tuberculosis; test: Antimycobacterial activity against Mycobacterium tuberculosis H37Ra measured up to 7 days; format: functional; details: 168 h, time day <=7
[9] = test system: Mycobacterium tuberculosis; test: Ratio of MIC99 for antimycobacterial activity against Mycobacterium tuberculosis H37Rv to MIC99 for antimycobacterial activity against Mycobacterium tuberculosis H37Rv in presence of bedaquiline; format: functional
How it was run: (§3)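 Two-drug checkerboard: lead compound serially diluted twofold along one axis, cross-diluted twofold with a TB drug (RIF, INH, LEVO, BDQ or PA-824) to form combinations. FICI calculated for each combination.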

[10] = test system: Mycobacterium tuberculosis; test: Antimycobacterial activity against Mycobacterium tuberculosis H37Rv assessed as FICI in presence of levofloxacin by checkerboard assay; format: functional; how it was run: as §3
[11] = test system: Mycobacterium tuberculosis; test: Antimycobacterial activity against Mycobacterium tuberculosis H37Rv assessed as FICI in presence of rifampicin by checkerboard assay; format: functional; how it was run: as §3
[12] = test system: Mycobacterium tuberculosis; test: Antimycobacterial activity against Mycobacterium tuberculosis H37Rv assessed as FICI in presence of isoniazid by checkerboard assay; format: functional; how it was run: as §3
[13] = test system: Mycobacterium tuberculosis; test: Antimycobacterial activity against early-logarithmic cultures of Mycobacterium tuberculosis H37Rv assessed as reduction in bacterial load at 10 times MIC99 incubated for 7 days followed by 10-fold serial dilution and measured after 2 to 4 weeks; format: functional; details: time 2-5 weeks; how it was run: as §2
[14] = test system: Mycobacterium tuberculosis; test: Antimycobacterial activity against Mycobacterium tuberculosis H37Rv assessed as FICI in presence of pretomanid by checkerboard assay; format: functional; how it was run: as §3
[15] = test system: Mycobacterium tuberculosis; test: Antimycobacterial activity against Mycobacterium tuberculosis H37Rv assessed as FICI in presence of bedaquiline by checkerboard assay; format: functional; how it was run: as §3

Row | Compound | Activity (THP-1) [µM] | MIC99 [1] [µM] | other results
1 | COC(=O)c1cc(-c2ccc(F)cc2)sc1NC(=O)NC(C)C | > 50 | > 10 | 
2 | CCOC(=O)c1cc(-c2ccccc2)sc1N | > 50 | > 10 | 
3 | CCOC(=O)c1cc(-c2ccccc2)sc1NC(=O)NC(C)C | > 50 | 1.56 (≈ 0.519 µg/mL) | 
4 | COC(=O)c1cc(-c2ccc(F)cc2)sc1NC(=O)NC1CC1 | > 50 | > 10 | 
5 | CCOC(=O)c1c(NC(=O)c2c(F)c(F)c(F)c(F)c2F)sc2c1CCCCC2 |  |  | MIC [2]: 1 µM (≈ 0.433 µg/mL)
6 | O=C(O)C(=O)N(Cc1cccc(Cl)c1)Cc1ccc(S(=O)(=O)NCCC(c2ccccc2)c2ccccc2)s1 |  |  | IC50 [3]: 400 nM
7 | CCOC(=O)c1cc(-c2ccccc2)sc1NC(=O)N(C)C | > 50 | > 10 | 
8 | CCOC(=O)c1cc(-c2ccccc2)sc1NC(=O)N1CCCCC1 | > 50 | > 10 | 
9 | CCOC(=O)c1cc(-c2ccccc2)sc1NC(=O)c1cccnc1 | > 50 | > 10 | 
10 | NNC(=O)c1ccncc1 [ISONIAZID] | > 50 | 0.19 (≈ 0.0261 µg/mL) | Activity [4]: >4 log10CFU; Activity [5]: Active; fold change (FC) [6]: 200; Activity [7]: Active
11 | CCOC(=O)c1cc(-c2ccccc2)sc1NC(=O)Nc1ccccc1 | > 50 | > 10 | 
12 | CCOC(=O)c1cc(-c2ccccc2)sc1NC(=O)N1CCN(C)CC1 | > 50 | > 10 | 
13 | CCOC(=O)c1cc(-c2ccccc2)sc1NC(=O)c1ccc(F)cc1 | > 50 | > 10 | 
14 | CCOC(=O)c1cc(-c2ccccc2)sc1NC(C)=O | > 50 | > 10 | 
15 | CCOC(=O)c1cc(-c2ccccc2)sc1NC(=O)c1ccc(C)cc1 | > 50 | > 10 | 
16 | COC(=O)c1cc(-c2cccc(F)c2)sc1NC(=O)CCl | > 50 | 0.19 (≈ 0.0623 µg/mL) | Activity [5]: Active; Activity [7]: Active
17 | CCOC(=O)c1cc(-c2ccccc2)sc1NC(=O)c1ccccc1 | > 50 | > 10 | 
18 | CCOC(=O)c1cc(-c2ccccc2)sc1NC(=O)N1CCOCC1 | > 50 | > 10 | 
19 | COc1ccc([C@@H](c2ccc(OCCN(C(C)C)C(C)C)cc2)c2cccs2)cc1 |  |  | MIC [8]: 3.12 µM (≈ 1.32 µg/mL)
20 | COC(=O)c1ccsc1NC(=O)CCl | > 50 | 0.19 (≈ 0.0444 µg/mL) | Activity [5]: Active; Ratio [9]: 4; fold change (FC) [6]: 2.5; fractional inhibitory concentration index (FICI) [10]: 0.562; Activity [7]: Active; fractional inhibitory concentration index (FICI) [11]: 0.75; fractional inhibitory concentration index (FICI) [12]: 0.75; FC [13]: 10; fractional inhibitory concentration index (FICI) [14]: 1; fractional inhibitory concentration index (FICI) [15]: 0.5

Row | Compound | Activity (THP-1) [µM] | MIC99 [1] [µM] | other results
21 | CCOC(=O)c1cc(-c2ccccc2)sc1NC(=O)NC1CC1 | > 50 | 1.56 (≈ 0.515 µg/mL) | 
22 | COC(=O)c1cc(-c2ccc(F)cc2)sc1NC(=O)CCl | > 50 | 0.78 (≈ 0.256 µg/mL) | Activity [5]: Active; Activity [7]: Active
23 | COC(=O)c1cc(-c2ccc(C(F)(F)F)cc2)sc1NC(=O)CCl | > 50 | 0.39 (≈ 0.147 µg/mL) | Activity [5]: Active; Activity [7]: Active
24 | COC(=O)c1cc(-c2cc(F)cc(F)c2)sc1NC(=O)CCl | > 50 | 0.78 (≈ 0.27 µg/mL) | Activity [5]: Active; Activity [7]: Active
25 | CO[C@H]1/C=C/O[C@@]2(C)Oc3c(C)c(O)c4c(O)c(c(/C=N/N5CCN(C)CC5)c(O)c4c3C2=O)NC(=O)/C(C)=C\C=C\[C@H](C)[C@H](O)[C@@H](C)[C@@H](O)[C@@H](C)[C@H](OC(C)=O)[C@@H]1C [RIFAMPIN] |  | 0.007 (≈ 0.00576 µg/mL) | 
26 | CCOC(=O)c1cc(-c2ccccc2)sc1NC(=O)NC | > 50 | > 10 | 
27 | CCOC(=O)c1cc(-c2ccccc2)sc1NC(=O)Cc1ccccc1 | > 50 | > 10 | 
28 | CCOC(=O)c1cc(-c2ccccc2)sc1NC(N)=O | > 50 | > 10 | 
29 | CCOC(=O)c1cc(-c2ccccc2)sc1NC(=O)N(CC)CC | > 50 | 3.12 (≈ 1.08 µg/mL) | 
30 | CCOC(=O)c1cc(-c2ccccc2)sc1NC(=O)CBr | > 50 | 0.78 (≈ 0.287 µg/mL) | Activity [5]: Active; Activity [7]: Active
31 | CCOC(=O)c1cc(-c2ccccc2)sc1NC(=O)N1CCCC1 | > 50 | > 10 | 
32 | COC(=O)c1cc(-c2ccc(F)cc2)sc1NC(=O)N1CCCCC1 | > 50 | > 10 | 
33 | COC(=O)c1cc(-c2cc3ccccc3s2)sc1NC(=O)CCl | > 50 | 0.78 (≈ 0.285 µg/mL) | Activity [5]: Active; Activity [7]: Active
34 | CCOC(=O)c1cc(-c2ccccc2)sc1NC(=O)c1ccc(C#N)cc1 | > 50 | > 10 | 
35 | COC(=O)c1cc(-c2ccc(F)cc2)sc1NC(=O)N1CCCC1 | > 50 | > 10 | 
36 | COC(=O)c1cc(-c2ccccc2)sc1NC(=O)CCl | > 50 | 0.19 (≈ 0.0589 µg/mL) | Activity [5]: Active; Ratio [9]: 8; fold change (FC) [6]: 5; fractional inhibitory concentration index (FICI) [10]: 0.562; Activity [7]: Active; fractional inhibitory concentration index (FICI) [11]: 0.625; fractional inhibitory concentration index (FICI) [12]: 0.562; FC [13]: 10; fractional inhibitory concentration index (FICI) [14]: 0.625; fractional inhibitory concentration index (FICI) [15]: 0.25
37 | CCOC(=O)c1c(NC(=O)c2c(F)c(F)c(F)c(F)c2F)sc(C(N)=O)c1C |  |  | MIC [2]: 0.5 µM (≈ 0.211 µg/mL)
38 | CCOC(=O)c1cc(-c2ccccc2)sc1NC(=O)NCc1ccccc1 | > 50 | > 10 | 
39 | CCN(CC)C(=O)Nc1sc(-c2ccc(F)cc2)cc1C(=O)OC | > 50 | > 10 | 
